In article PMC2782628 (Journal of medicinal chemistry, 2009):

Columns and labels:
iNOS = iNOS (Mus musculus, UniProt P29477); assay: Blocking study of [18F]9 uptake in LPS-treated mice; type: in vivo, C57BL/6N mice
recombinant human iNOS = recombinant human iNOS (Homo sapiens, UniProt P35228); assay: NOS enzyme assay; type: biochemical; settings: for activity in the iNOS assay: structure-activity discussion
In short: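 Recombinant iNOS in 50 mM Tris pH 7.4 with 1.0 mM NADPH, 3.8 µM each of FMN, FAD and tetrahydro-L-biopterin, 2.0 mM DTT and 2.0 µM L-arginine. Test compound was diluted in methanol or water. [3H]arginine (0.1 µCi) started the reaction, run 30 min at room temperature. Stopped with yttrium-silicate arginine-binding SPA beads in NaOH; beads settled 2 h, then counted. IC50 from inhibition curves, mean ± S.D., N≥3.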

recombinant human eNOS = recombinant human eNOS (Homo sapiens, UniProt P29474); assay: NOS enzyme assay; type: biochemical; settings: iNOS vs eNOS
In short: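 The eNOS buffer also had 20 µg/mL calmodulin and 1 mM CaCl2. [3H]arginine started the reaction, 30 min at room temperature. SPA arginine-binding beads stopped it; counted after 2 h. Mean ± S.D., N≥3.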

[1] = In vivo biodistribution time-course study in control vs. LPS-treated mice; parameters: species or system C57BL/6 mice; settings: for Biodistribution Blood / Biodistribution Bone / Biodistribution Brain / Biodistribution Heart / Biodistribution Kidney / Biodistribution Liver / Biodistribution Lung / Biodistribution Muscle: mean ± SD, n = 4
In short: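 Mature male C57BL/6N mice (6-8 weeks), either given E. coli O127:B8 LPS in PBS (10 mg/kg i.v.) 6 h before tracer or left untreated. HPLC-purified [18F]-labelled test compound (~50 μCi in 10% ethanol/saline) injected i.v. via tail vein. Sacrificed at 5 min, 30 min, 1 h and 2 h. Blood, tissues and organs weighed and gamma-counted against diluted injectate standards, giving %ID/g (mean ± SD).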

recombinant human iNOS, sequence (P35228 whole entry): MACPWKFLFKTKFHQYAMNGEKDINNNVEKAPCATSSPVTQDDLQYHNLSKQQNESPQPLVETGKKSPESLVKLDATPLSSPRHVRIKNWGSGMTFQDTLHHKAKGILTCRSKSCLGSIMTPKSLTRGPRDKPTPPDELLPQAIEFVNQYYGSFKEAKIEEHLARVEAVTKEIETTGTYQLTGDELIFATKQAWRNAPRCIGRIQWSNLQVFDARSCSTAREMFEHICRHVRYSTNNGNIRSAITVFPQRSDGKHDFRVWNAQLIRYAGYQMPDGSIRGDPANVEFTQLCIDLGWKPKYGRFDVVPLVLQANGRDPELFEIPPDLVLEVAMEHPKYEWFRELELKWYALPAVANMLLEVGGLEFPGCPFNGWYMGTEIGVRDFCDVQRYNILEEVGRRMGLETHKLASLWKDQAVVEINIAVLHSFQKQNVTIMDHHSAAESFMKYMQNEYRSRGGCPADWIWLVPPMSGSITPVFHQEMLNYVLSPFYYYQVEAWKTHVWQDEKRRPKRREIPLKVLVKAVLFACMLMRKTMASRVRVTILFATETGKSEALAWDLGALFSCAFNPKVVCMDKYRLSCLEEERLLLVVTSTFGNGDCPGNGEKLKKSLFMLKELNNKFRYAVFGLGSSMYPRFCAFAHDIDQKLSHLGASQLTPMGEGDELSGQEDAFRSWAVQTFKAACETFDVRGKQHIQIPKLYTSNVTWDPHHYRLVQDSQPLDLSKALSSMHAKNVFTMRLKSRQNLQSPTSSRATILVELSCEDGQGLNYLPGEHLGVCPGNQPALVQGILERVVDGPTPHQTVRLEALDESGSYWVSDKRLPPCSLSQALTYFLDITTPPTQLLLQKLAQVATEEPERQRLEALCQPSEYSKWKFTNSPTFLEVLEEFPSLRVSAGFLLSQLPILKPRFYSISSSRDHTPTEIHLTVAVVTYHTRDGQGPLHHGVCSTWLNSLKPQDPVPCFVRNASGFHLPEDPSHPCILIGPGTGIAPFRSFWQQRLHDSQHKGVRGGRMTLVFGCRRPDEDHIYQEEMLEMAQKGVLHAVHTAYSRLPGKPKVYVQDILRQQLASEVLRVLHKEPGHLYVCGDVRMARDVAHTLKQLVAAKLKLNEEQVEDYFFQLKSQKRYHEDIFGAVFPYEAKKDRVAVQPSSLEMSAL

With `Cc1ccnc(N)c1` [Compound 1, 2-amino-4-methylpyridine] the “blocking of the increased [18F]9 uptake in the LPS-treated mice” value (iNOS; blocking agent 10 mg/kg, i.v., data not shown) was “failed to block”.
In the case of `Nc1ccccn1` [Compound 2-AP, 2-aminopyridine, reference compound], the IC50 (recombinant human iNOS) is reported as 108 nM.
In the case of `COC(C)Cc1cc(C)cc(N)n1` (centres unmarked) [Compound 13, 6-(2-Methoxypropyl)-4-methylpyridin-2-amine], the “activity in the iNOS assay” value (recombinant human iNOS) is reported as “inactive”.
For `Cc1cc(N)nc(CC(C)OCCF)c1` (centres unmarked) [Compound 15, 6-(2-(2-Fluoroethoxy)propyl)-4-methylpyridin-2-amine], the “activity in the iNOS assay” value (recombinant human iNOS) was “inactive”.
For `Cc1cc(N)nc(CCCF)c1` [Compound 18, 6-(3-Fluoropropyl)-4-methylpyridin-2-amine], the “selectivity against eNOS” value (recombinant human eNOS) was “approximately 30 fold”.
For `COCCC(C)Cc1cc(C)cc(N)n1` (centres unmarked) [Compound 27, 6-(4-methoxy-2-methylbutyl)-4-methylpyridin-2-amine], the “activity in the iNOS assay” value (recombinant human iNOS) was “inactive”.
With `CSCCC(C)Cc1cc(C)cc(N)n1` (centres unmarked) [Compound 33, 4-Methyl-6-(2-methyl-4-(methylthio)butyl)pyridin-2-amine] the “activity in the iNOS assay” value (recombinant human iNOS) was “inactive”.
For `CC(=N)NCc1cccc(CN)c1` [Compound 1400W, N-(3-(aminomethyl)benzyl)acetamidine], the “tracer ([18F]9) uptake in the lungs and blood of the LPS-treated mice blocked” value (iNOS; mouse, in vivo) was 32%.
With `Cc1cc(N)nc(CC(C)[18F])c1` (centres unmarked) [[^18F]9, [^18F]6-(2-Fluoropropyl)-4-methylpyridin-2-amine] the “Biodistribution Blood” value ([1]; 5 min, Control mice) was 2.37±0.18 %ID/g, the “Biodistribution Blood” value ([1]; 5 min, LPS-treated mice) was 3.69±0.38 %ID/g and the “Biodistribution Blood” value ([1]; 30 min, Control mice) was 1.22±0.16 %ID/g. The “Biodistribution Blood” value ([1]; 30 min, LPS-treated mice) was 2.09±0.35 %ID/g, the “Biodistribution Blood” value ([1]; 1 h, Control mice) was 0.31±0.04 %ID/g and the “Biodistribution Blood” value ([1]; 1 h, LPS-treated mice) was 0.86±0.09 %ID/g. The “Biodistribution Blood” value ([1]; 2 h, Control mice) was 0.27±0.22 %ID/g, the “Biodistribution Blood” value ([1]; 2 h, LPS-treated mice) was 0.23±0.05 %ID/g and the “Biodistribution Bone” value ([1]; 5 min, Control mice) was 1.52±0.36 %ID/g. The “Biodistribution Bone” value ([1]; 5 min, LPS-treated mice) was 1.59±0.15 %ID/g, the “Biodistribution Bone” value ([1]; 30 min, Control mice) was 2.26±0.55 %ID/g and the “Biodistribution Bone” value ([1]; 30 min, LPS-treated mice) was 3.70±1.20 %ID/g. For the same molecule, the “Biodistribution Bone” value ([1]; 1 h, Control mice) was 2.57±0.64 %ID/g, the “Biodistribution Bone” value ([1]; 1 h, LPS-treated mice) was 4.30±0.90 %ID/g and the “Biodistribution Bone” value ([1]; 2 h, Control mice) was 5.59±4.20 %ID/g. For the same molecule, the “Biodistribution Bone” value ([1]; 2 h, LPS-treated mice) was 3.77±1.41 %ID/g, the “Biodistribution Brain” value ([1]; 5 min, Control mice) was 1.60±0.17 %ID/g and the “Biodistribution Brain” value ([1]; 5 min, LPS-treated mice) was 1.81±0.09 %ID/g. For the same molecule, the “Biodistribution Brain” value ([1]; 30 min, Control mice) was 0.28±0.02 %ID/g, the “Biodistribution Brain” value ([1]; 30 min, LPS-treated mice) was 0.52±0.15 %ID/g and the “Biodistribution Brain” value ([1]; 1 h, Control mice) was 0.11±0.02 %ID/g. The “Biodistribution Brain” value ([1]; 1 h, LPS-treated mice) was 0.19±0.03 %ID/g, the “Biodistribution Brain” value ([1]; 2 h, Control mice) was 0.07±0.03 %ID/g and the “Biodistribution Brain” value ([1]; 2 h, LPS-treated mice) was 0.07±0.03 %ID/g. The “Biodistribution Heart” value ([1]; 5 min, Control mice) was 1.50±0.12 %ID/g, the “Biodistribution Heart” value ([1]; 5 min, LPS-treated mice) was 2.03±0.06 %ID/g and the “Biodistribution Heart” value ([1]; 30 min, Control mice) was 0.60±0.05 %ID/g. For the same molecule, the “Biodistribution Heart” value ([1]; 30 min, LPS-treated mice) was 1.02±0.16 %ID/g, the “Biodistribution Heart” value ([1]; 1 h, Control mice) was 0.19±0.02 %ID/g and the “Biodistribution Heart” value ([1]; 1 h, LPS-treated mice) was 0.41±0.10 %ID/g. The “Biodistribution Heart” value ([1]; 2 h, Control mice) was 0.08±0.02 %ID/g, the “Biodistribution Heart” value ([1]; 2 h, LPS-treated mice) was 0.12±0.04 %ID/g and the “Biodistribution Kidney” value ([1]; 5 min, Control mice) was 20.6±2.4 %ID/g. For the same molecule, the “Biodistribution Kidney” value ([1]; 5 min, LPS-treated mice) was 26.7±4.1 %ID/g, the “Biodistribution Kidney” value ([1]; 30 min, Control mice) was 7.30±0.66 %ID/g and the “Biodistribution Kidney” value ([1]; 30 min, LPS-treated mice) was 10.9±2.8 %ID/g. The “Biodistribution Kidney” value ([1]; 1 h, Control mice) was 2.20±0.25 %ID/g, the “Biodistribution Kidney” value ([1]; 1 h, LPS-treated mice) was 3.95±0.53 %ID/g and the “Biodistribution Kidney” value ([1]; 2 h, Control mice) was 0.80±0.27 %ID/g. For the same molecule, the “Biodistribution Kidney” value ([1]; 2 h, LPS-treated mice) was 0.91±0.63 %ID/g, the “Biodistribution Liver” value ([1]; 5 min, Control mice) was 33.2±3.3 %ID/g and the “Biodistribution Liver” value ([1]; 5 min, LPS-treated mice) was 24.6±3.1 %ID/g. For the same molecule, the “Biodistribution Liver” value ([1]; 30 min, Control mice) was 10.7±0.3 %ID/g, the “Biodistribution Liver” value ([1]; 30 min, LPS-treated mice) was 7.06±0.28 %ID/g and the “Biodistribution Liver” value ([1]; 1 h, Control mice) was 2.59±0.49 %ID/g. For the same molecule, the “Biodistribution Liver” value ([1]; 1 h, LPS-treated mice) was 2.63±0.52 %ID/g, the “Biodistribution Liver” value ([1]; 2 h, Control mice) was 0.74±0.23 %ID/g and the “Biodistribution Liver” value ([1]; 2 h, LPS-treated mice) was 0.42±0.15 %ID/g. The “Biodistribution Lung” value ([1]; 5 min, Control mice) was 3.33±0.28 %ID/g, the “Biodistribution Lung” value ([1]; 5 min, LPS-treated mice) was 4.32±0.32 %ID/g and the “Biodistribution Lung” value ([1]; 30 min, Control mice) was 1.14±0.13 %ID/g. For the same molecule, the “Biodistribution Lung” value ([1]; 30 min, LPS-treated mice) was 1.84±0.27 %ID/g, the “Biodistribution Lung” value ([1]; 1 h, Control mice) was 0.31±0.06 %ID/g and the “Biodistribution Lung” value ([1]; 1 h, LPS-treated mice) was 0.73±0.17 %ID/g. For the same molecule, the “Biodistribution Lung” value ([1]; 2 h, Control mice) was 0.15±0.03 %ID/g, the “Biodistribution Lung” value ([1]; 2 h, LPS-treated mice) was 0.18±0.09 %ID/g and the “Biodistribution Muscle” value ([1]; 5 min, Control mice) was 1.25±0.06 %ID/g. The “Biodistribution Muscle” value ([1]; 5 min, LPS-treated mice) was 1.64±0.09 %ID/g, the “Biodistribution Muscle” value ([1]; 30 min, Control mice) was 0.71±0.31 %ID/g and the “Biodistribution Muscle” value ([1]; 30 min, LPS-treated mice) was 1.06±0.40 %ID/g. The “Biodistribution Muscle” value ([1]; 1 h, Control mice) was 0.27±0.18 %ID/g, the “Biodistribution Muscle” value ([1]; 1 h, LPS-treated mice) was 0.78±0.47 %ID/g and the “Biodistribution Muscle” value ([1]; 2 h, Control mice) was 0.34±0.27 %ID/g. The “Biodistribution Muscle” value ([1]; 2 h, LPS-treated mice) was 0.23±0.13 %ID/g, the “increase in injected dose/gram (ID/g) in the lungs, LPS-treated vs control mice” value ([1]; 5 min) was 30% and the “increase in injected dose/gram (ID/g) in the lungs, LPS-treated vs control mice” value ([1]; 30 min) was 60%.
